# Activity calls are given as the source filed them. No cut-off for these calls is given here.
# Assays:
# PC-3 [1] = assay: Cytotoxicity against human PC3 cells assessed as decrease in cell viability after 48 hrs by MTS assay; format: functional; conditions: PC-3, 48 h
# Method in brief: (§1)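 Cells grown at 37 °C, 5% CO2, with 10% FBS and penicillin/streptomycin: MDA-MB-231, JIMT1 and DU145 in DMEM, PC3 in F12K, BT474 in Hybricare, MiaPaCa2 in DMEM plus 2.5% horse serum. Cells (7500–9000/well) were plated for 24 h, then exposed to 0–20 µM for 48 h. MTS was added for 1–4 h and OD490 read, blank-subtracted, relative to vehicle. CC50 was read from plots; mean ± SD, six independent determinations.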
# MDA-MB-231 [2] = assay: Cytotoxicity against human MDA-MB-231 cells assessed as decrease in cell viability after 48 hrs by MTS assay; format: functional; conditions: MDA-MB-231, 48 h; method in brief: as §1
# JIMT-1 [3] = assay: Cytotoxicity against human JIMT1 cells assessed as decrease in cell viability after 48 hrs by MTS assay; format: functional; conditions: JIMT-1, 48 h; method in brief: as §1
# BT-474 [4] = assay: Cytotoxicity against human BT474 cells assessed as decrease in cell viability after 48 hrs by MTS assay; format: functional; conditions: BT-474, 48 h; method in brief: as §1
# [5] = Chemical stability of compound in aqueous DMSO solution at pH 2 to 3 at 30 uM after 1 week; format: physicochemical; conditions: buffer, pH 2, 168 h
# Method in brief: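 Tested as the TFA salt at 30 µM in aqueous DMSO, pH 2-3, and held for at least one week.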
# DU-145 [6] = assay: Cytotoxicity against human DU145 cells assessed as decrease in cell viability after 48 hrs by MTS assay; format: functional; conditions: DU-145, 48 h; method in brief: as §1
# MIA PaCa-2 [7] = assay: Cytotoxicity against human MIAPaCa2 cells assessed as decrease in cell viability after 48 hrs by MTS assay; format: functional; conditions: MIA PaCa-2, 48 h; method in brief: as §1
# BT-474 [8] = assay: Induction of disintegration of human BT474 cancer stem cell spheroids at 7.5 uM after 3 days by microscopic method; format: functional, cell-based
# Method in brief: (§2)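 BT474 stem-cell spheroids (ALDH1-sorted, formed over 6 days in Mammocult on ultra-low adhesion plates) exposed to 0, 7.5 or 20 µM for 3 days. Integrity was judged by light microscopy at ×10 against untreated spheroid wells.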
# BT-474 [9] = assay: Induction of disintegration of human BT474 cancer stem cell spheroids at 20 uM after 3 days by microscopic method; format: functional, cell-based; method in brief: as §2
# BT-474 [10] = assay: Cytotoxicity against human BT474 cancer stem cell spheroids assessed as cell viability at 20 uM after 3 days by MTS assay relative to control; conditions: BT-474, 72 h
# BT-474 [11] = assay: Cytotoxicity against human BT474 cancer stem cell spheroids assessed as decrease in cell viability at 2 to 10 uM after 3 days by MTS assay
# [12] = Cytotoxicity against human A2780C/P cells assessed as cell viability at 4 to 8 uM after 48 hrs by MTS assay relative to control; format: functional
# Method in brief: (§3)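 Exponentially growing cells (7500–9000/well) were seeded for 24 h, then given compound at 0–20 µM for a further 48 h. MTS reagent (20% v/v) was added for 1–4 h and OD490 read. Blanks were cell-free media wells, and viability was expressed relative to vehicle controls. CC50 was read from viability plots; mean ± SD of six independent determinations.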
# MIA PaCa-2 [13] = assay: Cytotoxicity against human MIAPaCa2 cells assessed as cell viability at 4 to 10 uM after 48 hrs by MTS assay relative to control; format: functional; method in brief: as §1
# MDA-MB-231 [14] = assay: Cytotoxicity against human MDA-MB-231 cells assessed as decrease in cell viability at 6 uM after 48 hrs by MTS assay relative to control; format: functional
# DU-145 [15] = assay: Cytotoxicity against human DU145 cells assessed as cell viability at 4 to 10 uM after 48 hrs by MTS assay relative to control; format: functional; method in brief: as §1
# JIMT-1 [16] = assay: Induction of morphological changes in human JIMT1 cells at 6 uM after 4 hrs by bright field microscopic method; format: functional, cell-based
# Method in brief: (§4)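 DU145 and JIMT1 grown in DMEM with 10% FBS and antibiotics, plated 24 h, then given 4–6 µM for 5–6 h (legend: 4 h). Ethidium homodimer-1 was added at 2 µM final, and cells were examined by bright-field and fluorescence microscopy at ×20. Controls: untreated cells, and 0.01% Triton X-100 for 10 min.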
# BT-549 [17] = assay: Cytotoxicity against human BT549 cells assessed as decrease in cell viability at 6 uM after 48 hrs by MTS assay relative to control; format: functional
# U-251 [18] = assay: Cytotoxicity against human U251 cells assessed as decrease in cell viability after 48 hrs by MTS assay; format: functional; conditions: U-251, 48 h; method in brief: as §3
# MDA-MB-453 [19] = assay: Cytotoxicity against human MDA-MB-453 cells assessed as decrease in cell viability at 6 uM after 48 hrs by MTS assay relative to control; format: functional
# MDA-MB-453 [20] = assay: Cytotoxicity against human MDA-MB-453 cells assessed as decrease in cell viability after 48 hrs by MTS assay; format: functional; conditions: MDA-MB-453, 48 h
# DU-145 [21] = assay: Induction of morphological changes in human DU145 cells at 6 uM after 4 hrs by bright field microscopic method; format: functional, cell-based; method in brief: as §4
# [22] = Cytotoxicity against human U87 cells assessed as decrease in cell viability after 48 hrs by MTS assay; format: functional, U-87MG ATCC; conditions: U-87 MG; method in brief: as §3
# BT-549 [23] = assay: Cytotoxicity against human BT549 cells assessed as decrease in cell viability after 48 hrs by MTS assay; format: functional; conditions: BT-549, 48 h
# MDA-MB-468 [24] = assay: Cytotoxicity against human MDA-MB-468 cells assessed as decrease in cell viability at 6 uM after 48 hrs by MTS assay relative to control; format: functional
# [25] = Cytotoxicity against human A2780C/P cells assessed as decrease in cell viability after 48 hrs by MTS assay; format: functional; method in brief: as §3
# Hs-578T [26] = assay: Cytotoxicity against human Hs 578T cells assessed as decrease in cell viability at 6 uM after 48 hrs by MTS assay relative to control; format: functional
# BT-474 [27] = assay: Cytotoxicity against human BT474 cells assessed as cell viability at 4 to 10 uM after 48 hrs by MTS assay relative to control; format: functional; method in brief: as §1
# A2780S [28] = assay: Cytotoxicity against human A2780S cells assessed as decrease in cell viability after 48 hrs by MTS assay; format: functional; method in brief: as §3
# BT-474 [29] = assay: Cytotoxicity against human BT474 cancer stem cell spheroids assessed as cell viability at 10 uM after 3 days by MTS assay relative to control; conditions: BT-474, 72 h
# MDA-MB-468 [30] = assay: Cytotoxicity against human MDA-MB-468 cells assessed as decrease in cell viability after 48 hrs by MTS assay; format: functional; conditions: MDA-MB-468, 48 h
# DU-145 [31] = assay: Cytotoxicity against human DU145 cells assessed as decrease in cell viability at 2 to 8 uM in presence of pan-caspase inhibitor Q-VD-OPh after 48 hrs by MTS assay; format: functional, cell-based
# Method in brief: (§5)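 DU145 or JIMT1 cells seeded for 24 h, then given 40 µM pan-caspase inhibitor along with varying compound concentrations. Incubation continued 48 h, then MTS (20% v/v) for 1–4 h, OD490 read. Values are blank-subtracted and relative to vehicle controls; mean ± SD.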
# JIMT-1 [32] = assay: Cytotoxicity against human JIMT1 cells assessed as decrease in cell viability at 2 to 8 uM in presence of pan-caspase inhibitor Q-VD-OPh after 48 hrs by MTS assay; format: functional, cell-based; method in brief: as §5
# JIMT-1 [33] = assay: Membranolytic activity in human JIMT1 cells at 6 uM after 4 hrs by ethidium homodimer-1 staining-based fluorescence microscopic method; format: functional, cell-based; method in brief: as §4
# U-251 [34] = assay: Cytotoxicity against human U251 cells assessed as cell viability at 4 to 8 uM after 48 hrs by MTS assay relative to control; format: functional; method in brief: as §3
# JIMT-1 [35] = assay: Cytotoxicity against human JIMT1 cells assessed as cell viability at 4 to 10 uM after 48 hrs by MTS assay relative to control; format: functional; method in brief: as §1
# A2780S [36] = assay: Cytotoxicity against human A2780S cells assessed as cell viability at 4 to 8 uM after 48 hrs by MTS assay relative to control; format: functional; method in brief: as §3
# MDA-MB-231 [37] = assay: Cytotoxicity against human MDA-MB-231 cells assessed as cell viability at 4 to 10 uM after 48 hrs by MTS assay relative to control; format: functional; method in brief: as §1
# [38] = Ratio of compound concentration showing <20% hemolysis in ovine erythrocytes to CC50 for human BT474 cells
# DU-145 [39] = assay: Membranolytic activity in human DU145 cells at 6 uM after 4 hrs by ethidium homodimer-1 staining-based fluorescence microscopic method; format: functional, cell-based; method in brief: as §4
# PC-3 [40] = assay: Cytotoxicity against human PC3 cells assessed as cell viability at 4 to 10 uM after 48 hrs by MTS assay relative to control; format: functional; method in brief: as §1
# [41] = Cytotoxicity against human U87 cells assessed as cell viability at 4 to 8 uM after 48 hrs by MTS assay relative to control; format: functional, U-87MG ATCC; method in brief: as §3
# Hs-578T [42] = assay: Cytotoxicity against human Hs 578T cells assessed as decrease in cell viability after 48 hrs by MTS assay; format: functional
smiles,measurement,setting,value
CCCCCCCCCCCCCCCCOC[C@H](CO[C@@H]1O[C@H](CNCCCCCCCCCCCCNC(=O)CCCc2ccc(N(CCCl)CCCl)cc2)[C@@H](O)[C@H](O)[C@H]1N)OC.O=C(O)C(F)(F)F.O=C(O)C(F)(F)F,CC50,PC-3 [1],> 20 µM
same,CC50,MDA-MB-231 [2],10.5 µM
same,CC50,JIMT-1 [3],16 µM
same,CC50,BT-474 [4],13 µM
same,Stability,[5],Stable
same,CC50,DU-145 [6],> 20 µM
same,CC50,MIA PaCa-2 [7],> 20 µM
CC[C@@H](C(=O)[C@@H](C)[C@@H](O)[C@H](C)[C@@H]1O[C@@H]([C@@H](CC)C(=O)O)CC[C@@H]1C)[C@H]1O[C@]2(C=C[C@@H](O)[C@]3(CC[C@@](C)([C@H]4CC[C@](O)(CC)[C@H](C)O4)O3)O2)[C@H](C)C[C@@H]1C,Activity,BT-474 [8],inactive
same,Activity,BT-474 [9],Active
O=C(O)CCCc1ccc(N(CCCl)CCCl)cc1 [CHLORAMBUCIL],CC50,PC-3 [1],> 150 µM
same,CC50,MDA-MB-231 [2],> 150 µM
same,CC50,JIMT-1 [3],> 150 µM
same,CC50,BT-474 [4],> 150 µM
same,CC50,DU-145 [6],> 150 µM
same,CC50,MIA PaCa-2 [7],> 150 µM
CCCCCCCCCCCCCCCCOC[C@H](CO[C@@H]1O[C@H](CNCCCN)[C@@H](O)[C@H](O)[C@H]1N)OC,CC50,PC-3 [1],12.5 µM
same,CC50,MDA-MB-231 [2],13.5 µM
same,CC50,JIMT-1 [3],13.5 µM
same,Activity,BT-474 [8],Active
same,CC50,BT-474 [4],> 20 µM
same,CC50,DU-145 [6],16.5 µM
same,Activity,BT-474 [9],inactive
same,viability at 20 µM,BT-474 [10],0%
same,CC50,MIA PaCa-2 [7],18.5 µM
CCCCCCCCCCCCCCCCOC[C@@H](COC1O[C@H](CN)[C@@H](O)[C@H](O)[C@H]1N)OC (stereo partly specified),Activity,BT-474 [11],Active
CCCCCCCCCCCCCCCCOC[C@H](CO[C@@H]1O[C@H](CNCCCCCCCCCCCCN)[C@@H](O)[C@H](O)[C@H]1N)OC,Activity,[12],0%
same,Activity,MIA PaCa-2 [13],0%
same,Activity,MDA-MB-231 [14],>95%
same,Activity,DU-145 [15],0%
same,Activity,JIMT-1 [16],Active
same,CC50,PC-3 [1],2 µM
same,CC50,MDA-MB-231 [2],1.5 µM
same,Activity,BT-549 [17],>95%
same,CC50,U-251 [18],2.6 µM
same,Activity,BT-474 [11],Active
same,Activity,MDA-MB-453 [19],>95%
same,CC50,JIMT-1 [3],3.4 µM
same,CC50,MDA-MB-453 [20],4 µM
same,Activity,BT-474 [8],Active
same,Activity,DU-145 [21],Active
same,CC50,[22],2.5 µM
same,CC50,BT-474 [4],1.6 µM
same,CC50,BT-549 [23],2.5 µM
same,Activity,MDA-MB-468 [24],>95%
same,CC50,[25],3.8 µM
same,Activity,Hs-578T [26],>95%
same,Activity,BT-474 [27],0%
same,CC50,A2780S [28],2.4 µM
same,CC50,DU-145 [6],3.8 µM
same,Activity,BT-474 [9],Active
same,viability at 20 µM,BT-474 [10],0%
same,CC50,MIA PaCa-2 [7],4 µM
same,viability at 10 µM,BT-474 [29],2%
same,CC50,MDA-MB-468 [30],2 µM
same,Activity,DU-145 [31],Active
same,Activity,JIMT-1 [32],Active
same,Activity,JIMT-1 [33],inactive
same,Activity,U-251 [34],0%
same,Activity,JIMT-1 [35],0%
same,Activity,A2780S [36],0%
same,Activity,MDA-MB-231 [37],0%
same,Ratio,[38],15
same,Activity,DU-145 [39],inactive
same,Activity,PC-3 [40],0%
same,Activity,[41],0%
same,CC50,Hs-578T [42],1.8 µM

# — ChEMBL document CHEMBL4052815, “Amphiphilic Modulation of Glycosylated Antitumor Ether Lipids Results in a Potent Triamino Scaffold against Epithelial Cancer Cell Lines and BT474 Cancer Stem Cells” (J Med Chem, 2017)
